Experimental data published in ChEMBL document CHEMBL1155468, “Syntheses and evaluation of anticonvulsant profile and teratogenicity of novel amide derivatives of branched aliphatic carboxylic acids with 4-aminobenzensulfonamide” (J Med Chem, 2010).
Activity calls are given as the source filed them. The rule behind the calls is not given here.

What was measured:
[1] = system: Mus musculus; assay: Anticonvulsant activity in CF1 albino mouse assessed as inhibition of subcutaneous pentylenetetrazole-induced seizures at 30 mg/kg, ip after 0.5 hrs; format: functional, organism-based; parameters: dose 30 mg/kg
Procedure, shortened: (§1)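 Adult male CF no. 1 albino mice (18-25 g) dosed ip with compound suspended in 0.5% methylcellulose (0.01 mL/g). Convulsant: pentylenetetrazol dissolved in 0.9% saline as a 0.85% solution for mice, given subcutaneously.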

[2] = system: Mus musculus; assay: Anticonvulsant activity in CF1 albino mouse assessed as inhibition of subcutaneous pentylenetetrazole-induced seizures at 100 mg/kg, ip after 0.5 hrs; format: functional, organism-based; parameters: dose 100 mg/kg; procedure, shortened: as §1
[3] = system: Mus musculus; assay: Anticonvulsant activity in CF1 albino mouse assessed as inhibition of subcutaneous pentylenetetrazole-induced seizures at 300 mg/kg, ip after 0.5 hrs; format: functional, organism-based; parameters: dose 300 mg/kg; procedure, shortened: as §1
[4] = system: Mus musculus; assay: Anticonvulsant activity in CF1 albino mouse assessed as inhibition of subcutaneous pentylenetetrazole-induced seizures at 30 mg/kg, ip after 4 hrs; format: functional, organism-based; parameters: dose 30 mg/kg; procedure, shortened: as §1
[5] = system: Mus musculus; assay: Anticonvulsant activity in CF1 albino mouse assessed as inhibition of subcutaneous pentylenetetrazole-induced seizures at 100 mg/kg, ip after 4 hrs; format: functional, organism-based; parameters: dose 100 mg/kg; procedure, shortened: as §1
[6] = system: Mus musculus; assay: Teratogenic effect in SWV mouse assessed as resorptions at 325 mg/kg, ip administered on morning of day 8 of gestation; format: toxicity, organism-based; parameters: dose 325 mg/kg, route intraperitoneal; conditions: in vivo
[7] = system: Mus musculus; assay: Teratogenic effect in SWV mouse assessed as resorptions at 164 mg/kg, ip administered on morning of day 8 of gestation; format: toxicity, organism-based; parameters: dose 164 mg/kg, route intraperitoneal; conditions: in vivo
[8] = system: Mus musculus; assay: Teratogenic effect in SWV mouse assessed as fetuses with neural tube deffects at 325 mg/kg, ip administered on morning of day 8 of gestation; format: toxicity, organism-based; parameters: dose 325 mg/kg, route intraperitoneal; conditions: in vivo
[9] = system: Mus musculus; assay: Teratogenic effect in SWV mouse assessed as live fetuses at 325 mg/kg, ip administered on morning of day 8 of gestation; format: toxicity, organism-based; parameters: dose 325 mg/kg, route intraperitoneal; conditions: in vivo
[10] = system: Mus musculus; assay: Teratogenic effect in SWV mouse assessed as live fetuses at 164 mg/kg, ip administered on morning of day 8 of gestation; format: toxicity, organism-based; parameters: dose 164 mg/kg, route intraperitoneal; conditions: in vivo
[11] = system: Mus musculus; assay: Anticonvulsant activity in CF1 albino mouse assessed as inhibition of maximal electroshock-induced seizures at 30 mg/kg, ip after 0.5 hrs; format: functional, organism-based; parameters: dose 30 mg/kg
Procedure, shortened: (§2)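 Test compounds suspended in 0.5% methylcellulose and given ip to adult male CF no. 1 albino mice (18-25 g) at 0.01 mL/g body weight before maximal electroshock challenge.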

[12] = system: Mus musculus; assay: Anticonvulsant activity in CF1 albino mouse assessed as inhibition of maximal electroshock-induced seizures at 100 mg/kg, ip after 0.5 hrs; format: functional, organism-based; parameters: dose 100 mg/kg; procedure, shortened: as §2
[13] = system: Mus musculus; assay: Anticonvulsant activity in CF1 albino mouse assessed as inhibition of maximal electroshock-induced seizures at 300 mg/kg, ip after 0.5 hrs; format: functional, organism-based; parameters: dose 300 mg/kg; procedure, shortened: as §2
[14] = system: Mus musculus; assay: Anticonvulsant activity in CF1 albino mouse assessed as inhibition of maximal electroshock-induced seizures at 30 mg/kg, ip after 4 hrs; format: functional, organism-based; parameters: dose 30 mg/kg; procedure, shortened: as §2
[15] = system: Mus musculus; assay: Anticonvulsant activity in CF1 albino mouse assessed as inhibition of maximal electroshock-induced seizures at 300 mg/kg, ip after 4 hrs; format: functional, organism-based; parameters: dose 300 mg/kg; procedure, shortened: as §2
[16] = system: Mus musculus; assay: Anticonvulsant activity in CF1 albino mouse assessed as inhibition of subcutaneous pentylenetetrazole-induced seizures at 300 mg/kg, ip after 4 hrs; format: functional, organism-based; parameters: dose 300 mg/kg; procedure, shortened: as §1
[17] = system: Mus musculus; assay: Neurotoxicity in CF1 albino mouse assessed as motor impairment at 30 mg/kg, ip after 0.5 hrs; format: toxicity, organism-based; parameters: dose 30 mg/kg, route intraperitoneal; conditions: in vivo
[18] = system: Mus musculus; assay: Neurotoxicity in CF1 albino mouse assessed as motor impairment at 100 mg/kg, ip after 0.5 hrs; format: toxicity, organism-based; parameters: dose 100 mg/kg, route intraperitoneal; conditions: in vivo
[19] = system: Mus musculus; assay: Neurotoxicity in CF1 albino mouse assessed as motor impairment at 300 mg/kg, ip after 0.5 hrs; format: toxicity, organism-based; parameters: dose 300 mg/kg, route intraperitoneal; conditions: in vivo
[20] = system: Mus musculus; assay: Neurotoxicity in CF1 albino mouse assessed as motor impairment at 30 mg/kg, ip after 4 hrs; format: toxicity, organism-based; parameters: dose 30 mg/kg, route intraperitoneal; conditions: in vivo
[21] = system: Mus musculus; assay: Neurotoxicity in CF1 albino mouse assessed as motor impairment at 100 mg/kg, ip after 4 hrs; format: toxicity, organism-based; parameters: dose 100 mg/kg, route intraperitoneal; conditions: in vivo
[22] = system: Mus musculus; assay: Neurotoxicity in CF1 albino mouse assessed as motor impairment at 300 mg/kg, ip after 4 hrs; format: toxicity, organism-based; parameters: dose 300 mg/kg, route intraperitoneal; conditions: in vivo
[23] = organism: Rattus norvegicus; assay: Protective index, ratio of TD50 for rat to ED50 for maximal electroshock-induced rat seizure model
[24] = system: Rattus norvegicus; assay: Neurotoxicity in Sprague-Dawley rat assessed as motor impairment at 30 mg/kg, po after 0.25 to 4 hrs; conditions: in vivo
[25] = system: Rattus norvegicus; assay: Anticonvulsant activity in po dosed rat assessed as inhibition of maximal electroshock-induced seizures
[26] = system: Rattus norvegicus; assay: Anticonvulsant activity in Sprague-Dawley rat assessed as inhibition of maximal electroshock-induced seizures at 30 mg/kg, po after 1 hr
[27] = system: Rattus norvegicus; assay: Anticonvulsant activity in Sprague-Dawley rat assessed as inhibition of maximal electroshock-induced seizures at 30 mg/kg, po after 30 mins
[28] = system: Rattus norvegicus; assay: Anticonvulsant activity in Sprague-Dawley rat assessed as inhibition of maximal electroshock-induced seizures at 30 mg/kg, po after 15 mins
[29] = system: Mus musculus; assay: Teratogenic effect in SWV mouse assessed as resorptions at 729 mg/kg, ip administered on morning of day 8 of gestation; format: toxicity, organism-based; parameters: dose 729 mg/kg, route intraperitoneal; conditions: in vivo
Procedure, shortened: (§3)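 SWV inbred mice: two-month-old nulligravid females mated overnight with males and checked for vaginal plugs next morning; gestation onset taken as 10 p.m. the previous night. On gestation day 8.5 each dam got one ip injection, 0.55–2.7 mmol/kg, in 25% aqueous Cremophor EL (vehicle controls dosed alike), 10 μL/g body weight. Litters and implants tallied; resorptions and live fetuses reported as counts with percentages.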

[30] = system: Mus musculus; assay: Teratogenic effect in SWV mouse assessed as resorptions at 486 mg/kg, ip administered on morning of day 8 of gestation; format: toxicity, organism-based; parameters: dose 486 mg/kg, route intraperitoneal; conditions: in vivo; procedure, shortened: as §3
[31] = system: Mus musculus; assay: Teratogenic effect in SWV mouse assessed as resorptions at 294 mg/kg, ip administered on morning of day 8 of gestation; format: toxicity, organism-based; parameters: dose 294 mg/kg, route intraperitoneal; conditions: in vivo; procedure, shortened: as §3
[32] = system: Mus musculus; assay: Teratogenic effect in SWV mouse assessed as resorptions at 148 mg/kg, ip administered on morning of day 8 of gestation; format: toxicity, organism-based; parameters: dose 148 mg/kg, route intraperitoneal; conditions: in vivo; procedure, shortened: as §3
[33] = system: Mus musculus; assay: Teratogenic effect in SWV mouse assessed as fetuses with neural tube deffects at 486 mg/kg, ip administered on morning of day 8 of gestation; format: toxicity, organism-based; parameters: dose 486 mg/kg, route intraperitoneal; conditions: in vivo
Procedure, shortened: (§4)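 Two-month-old nulligravid SWV females were mated overnight and checked for vaginal plugs the next morning; gestation onset was set at 10 p.m. the previous night. On gestation day 8.5, each dam received a single ip injection (0.55-2.7 mmol/kg range) or vehicle (25% aqueous Cremophor EL) at 10 μL/g body weight. Litters were scored for implants, resorptions, live and dead fetuses, and fetuses with neural tube defects.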

[34] = system: Mus musculus; assay: Teratogenic effect in SWV mouse assessed as fetuses with neural tube deffects at 294 mg/kg, ip administered on morning of day 8 of gestation; format: toxicity, organism-based; parameters: dose 294 mg/kg, route intraperitoneal; conditions: in vivo; procedure, shortened: as §4
[35] = system: Mus musculus; assay: Teratogenic effect in SWV mouse assessed as fetuses with neural tube deffects at 148 mg/kg, ip administered on morning of day 8 of gestation; format: toxicity, organism-based; parameters: dose 148 mg/kg, route intraperitoneal; conditions: in vivo; procedure, shortened: as §4
[36] = system: Mus musculus; assay: Teratogenic effect in SWV mouse assessed as live fetuses at 729 mg/kg, ip administered on morning of day 8 of gestation; format: toxicity, organism-based; parameters: dose 729 mg/kg, route intraperitoneal; conditions: in vivo; procedure, shortened: as §3
[37] = system: Mus musculus; assay: Teratogenic effect in SWV mouse assessed as live fetuses at 486 mg/kg, ip administered on morning of day 8 of gestation; format: toxicity, organism-based; parameters: dose 486 mg/kg, route intraperitoneal; conditions: in vivo; procedure, shortened: as §3
[38] = system: Mus musculus; assay: Teratogenic effect in SWV mouse assessed as live fetuses at 294 mg/kg, ip administered on morning of day 8 of gestation; format: toxicity, organism-based; parameters: dose 294 mg/kg, route intraperitoneal; conditions: in vivo; procedure, shortened: as §4
[39] = system: Mus musculus; assay: Teratogenic effect in SWV mouse assessed as live fetuses at 148 mg/kg, ip administered on morning of day 8 of gestation; format: toxicity, organism-based; parameters: dose 148 mg/kg, route intraperitoneal; conditions: in vivo; procedure, shortened: as §4
[40] = system: Rattus norvegicus; assay: Anticonvulsant activity in Sprague-Dawley rat assessed as inhibition of maximal electroshock-induced seizures at 30 mg/kg, po after 2 hrs
[41] = system: Rattus norvegicus; assay: Anticonvulsant activity in Sprague-Dawley rat assessed as inhibition of maximal electroshock-induced seizures at 30 mg/kg, po after 4 hrs

| Structure (SMILES) | Activity [1] | Activity [2] | Activity [3] | Activity [4] | Activity [5] | Activity [11] | Activity [12] | Activity [13] | Activity [14] | Activity [15] | Activity [16] | Activity [17] | Activity [18] | Activity [19] | Activity [20] | Activity [21] | Activity [22] | ED50 [25] [mg/kg] | Activity [26] | also measured |
| --- | --- | --- | --- | --- | --- | --- | --- | --- | --- | --- | --- | --- | --- | --- | --- | --- | --- | --- | --- | --- |
| CCCC(C(=O)Nc1ccc(S(N)(=O)=O)cc1)C(C)C (stereo not given) | inactive | inactive | inactive | inactive | inactive | inactive | inactive | Active | inactive | Active | inactive | Non-toxic | Non-toxic | Non-toxic | Non-toxic | Non-toxic | Non-toxic | 41.5 | Active | Activity [6]: 35.4%; Activity [7]: 10.3%; Activity [8]: 2%; Activity [9]: 64.6%; Activity [10]: 100%; Ratio TD50/ED50 [23]: >12; Activity [24]: Non-toxic; Activity [27]: inactive; Activity [28]: inactive |
| CCCC(C)C(=O)Nc1ccc(S(N)(=O)=O)cc1 (stereo not given) | inactive | inactive | inactive | inactive | inactive | inactive | inactive | Active | inactive | Active | inactive | Non-toxic | Non-toxic | Non-toxic | Non-toxic | Non-toxic | Non-toxic | 10.8 | Active | Activity [29]: 92.5%; Activity [30]: 58.3%; Activity [31]: 34.8%; Activity [32]: 10%; Activity [33]: 17%; Activity [34]: 5.6%; Activity [35]: 3.2%; Activity [36]: 7.5%; Activity [37]: 41.7%; Activity [38]: 65.2%; Activity [39]: 90%; Activity [40]: Active; Activity [41]: Active |
